Structures are written as SMILES. Active and inactive are the calls of the source.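 The calls were made as follows, unless noted: active = NADPH fluorescence slope more negative than the mean of all samples by about 3 SD, 99.7% confidence; inactive = the rest.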

Test [1] is described as follows: inhibitors of TNFa-induced NFkB p65 translocation, primary screen, imaging, HUVEC, MLSMR starter and 10KST1 sets (AID 438;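 active = inhibition above 20% together with a positive visual image hit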;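 also: compound added about 3h40 before a 20 min TNFalpha stimulation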;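 as to inhibition: signal is the nuclear over cytoplasmic p65 intensity ratio per well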). The conditions noted are these: HUVEC TNFa-induced p65 nuclear translocation; cell count: measured here: nuclei count (cytotoxicity indicator), at 2.08 µM; inhibition: at 2 µM, stronger effect = higher value, 0% TNFa-plus-vehicle, 100% no-TNFa wells.
Test [2] can be described thus: inhibitors of mutant huntingtin aggregation, primary screen, imaging, exon1htt(103Q)mCFP cells, high-content imaging (AID 483;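 active = visual image review flags a hit and inhibition of aggregation exceeds 20%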;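 also: compound exposure lasted 3 days before fixation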;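 as to nuclei count: percent of the per-plate median nuclei count of sample wells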). The conditions noted are these: exon1htt(103Q)mCFP cell line, aggregate imaging, at 2 µM; inhibition of aggregation: stronger effect = higher value; nuclei count: measured here: cell count, toxicity.
Test [3] is described as follows: inhibitors of E-selectin induction by TNFa, primary screen, imaging, HUVEC, immunofluorescence, MLSMR starter and 10KST1 sets (AID 487;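 active = visually confirmed hit in the image check and inhibition above 20%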;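 as to inhibition: signal is fraction of cell area covered by stained E-selectin grains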;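 as to nuclei count: 100% = median nuclei count of all wells on the same plate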). The note with it: HUVEC TNFalpha-induced E-selectin immunofluorescence imaging, at 2 µM; inhibition: stronger effect = higher value; nuclei count: measured here: cell number, toxicity.
The target in test [4] is Voltage-gated potassium channel subunit beta-2 (Rattus norvegicus) (UniProt P62483). Briefly: KvBeta enzyme negative modulators, primary screen, biochemical, NADPH fluorescence (AID 622;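 active = fluorescence slope higher than the sample average by over 3 SD, cut at about -0.22 in these data, passing the limit was not always enough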;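 also: slope of raw intensity against log time taken from 70 to 1610 s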). The conditions noted are these: recombinant KvBeta, 4-cyanobenzaldehyde reduction, at 10 µM, stronger effect = higher value.
Voltage-gated potassium channel subunit beta-2 (Rattus norvegicus), sequence (P62483 whole entry, looked up): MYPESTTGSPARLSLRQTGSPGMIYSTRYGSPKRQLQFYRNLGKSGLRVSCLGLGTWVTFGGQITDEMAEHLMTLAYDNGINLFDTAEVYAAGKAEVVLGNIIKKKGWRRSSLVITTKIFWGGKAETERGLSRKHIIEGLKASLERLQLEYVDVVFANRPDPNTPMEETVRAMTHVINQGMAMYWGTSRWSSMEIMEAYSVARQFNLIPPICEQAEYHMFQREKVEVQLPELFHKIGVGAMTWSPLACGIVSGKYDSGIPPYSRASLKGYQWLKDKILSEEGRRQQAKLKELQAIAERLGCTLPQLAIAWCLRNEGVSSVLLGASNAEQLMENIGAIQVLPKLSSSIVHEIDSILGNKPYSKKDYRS
The target is the same in test [5]. Briefly: KvBeta positive modulators, primary screen, biochemical, NADPH fluorescence (AID 623).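 Also: fluorescence intensity change per second fitted from 20 to 320 s.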 The note with it: Recombinant KvBeta, NADPH fluorescence decrease slope, 10 min; at 10 µM; stronger effect = lower value.
Test [6] concerns the target Muscarinic acetylcholine receptor M4 (Homo sapiens) (UniProt P08173). In words: compounds altering M4/GIRK thallium flux, either direction, primary screen, M4 allosteric agonist project, cell-based, HEK293 M4/GIRK, BTC-AM (AID 625;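 active = fluorescence slope after compound addition differing from the mean of all tested samples at 99.7% confidence, mostly higher but some lower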;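 also: thallium influx through GIRK channels coupled to M4 in HEK293 cells with BTC-AM dye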). The conditions noted are these: at 10 µM, actives lie on both sides. The essentials: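 System: HEK293 cells with M4 receptor and GIRK channels | Incubation: Cells overnight at 37 °C, BTC-AM loading 1 h, reads 2 min total | Technique: Kinetic BTC-AM fluorescence sampled at 1 Hz, 10 s pre-addition baseline | Measure: Post-addition slope, 15–24 s, of baseline-normalized fluorescence | Control set: Carbachol positive, DMSO negative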

A short description of test [7]: inhibitors of Sendai virus-induced IRF3 signaling, primary screen, TLR/RLR signaling modifier project, cell-based, Sendai virus stimulus, luciferase, 10K MLSCN set (AID 602276;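 active = inhibition at or above 50% at 10 µM; inactive = inhibition below 50%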;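 also: firefly luciferase from ISG56 promoter only with Renilla not read in this screen; 0% = Sendai virus plus DMSO and 100% = medium plus DMSO without virus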). The conditions noted are these: HEK293 RL24 IRF3 luciferase reporter, at 10 µM, stronger effect = higher value.
The nature of test [8]: inhibitors of poly I:C-induced TLR3 signaling, primary screen, cell-based, poly I:C stimulus, luciferase, 10K MLSCN set (AID 602277;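 active = inhibition of the reporter signal at or above 50%; inactive = inhibition below 50%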). The note with it: HEK293-TLR3 RL24 IRF3 luciferase reporter, at 10 µM, stronger effect = higher value. On the technique in general: A reporter such as luciferase makes a cellular process visible.

Muscarinic acetylcholine receptor M4 (Homo sapiens), sequence (P08173 whole entry, looked up): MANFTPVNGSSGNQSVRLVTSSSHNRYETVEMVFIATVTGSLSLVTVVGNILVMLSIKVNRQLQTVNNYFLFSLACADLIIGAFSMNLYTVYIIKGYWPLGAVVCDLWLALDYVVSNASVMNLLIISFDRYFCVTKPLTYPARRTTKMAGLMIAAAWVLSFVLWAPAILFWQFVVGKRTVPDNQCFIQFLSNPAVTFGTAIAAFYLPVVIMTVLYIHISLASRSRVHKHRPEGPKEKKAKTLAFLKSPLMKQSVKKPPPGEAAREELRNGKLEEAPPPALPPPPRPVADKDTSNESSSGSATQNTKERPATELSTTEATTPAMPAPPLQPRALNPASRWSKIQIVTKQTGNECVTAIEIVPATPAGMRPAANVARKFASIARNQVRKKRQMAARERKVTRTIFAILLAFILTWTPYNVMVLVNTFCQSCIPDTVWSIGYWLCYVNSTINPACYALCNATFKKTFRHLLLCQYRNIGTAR

What is called inhibition is the relative decrease from the control value, in per cent. With `Cc1cc(NC(=O)c2cc(-c3ccco3)on2)n(-c2ccccc2)n1`, in test [1], the cell count came out at 326. In addition, the inhibition in test [1] was 6.8% (inactive); in test [3], -56.3% (inactive); in test [7], 17.5% (inactive); in test [8], 12.9% (inactive). In addition, in test [2], the inhibition of aggregation is 6.4% (inactive). Further, the nuclei count in test [2] was determined as 105%; in test [3] it was 121%. In addition, the fluorescence slope in test [4] was -0.466 (inactive); in test [6] it was 0.00551 (inactive). Further, in test [5], the NADPH fluorescence slope is -2.4e-05 (inactive).
Regarding `CCOc1ccc(C(=O)N(Cc2ccc(N(C)C)cc2)C2CCS(=O)(=O)C2)cc1` (centres undefined), in test [1], the cell count was 249. The inhibition is -12.2% (inactive) in test [1], -56.2% (inactive) in test [3], 19.7% (inactive) in test [7] and 23.5% (inactive) in test [8]. Further, the inhibition of aggregation in test [2] was 2.5% (inactive). For the same compound, the nuclei count is 75% in test [2] and 96.7% in test [3]. Further, the fluorescence slope is -0.618 (inactive) in test [4] and 0.00328 (inactive) in test [6]. Also, the NADPH fluorescence slope in test [5] is -3.1e-05 (inactive).
Regarding `CCN(Cc1nc2ccccc2c(=O)[nH]1)Cc1nc2cc(OC)c(OC)cc2c(=O)[nH]1`, the cell count in test [1] was 403. Further, the inhibition in test [1] is -19.9% (inactive); in test [3], -17.4% (inactive); in test [7] it was -12.7% (inactive); in test [8] it was -12.6% (inactive). Further, the inhibition of aggregation in test [2] was 0% (inactive). Also, the figures for the nuclei count in test [2] and in test [3] were 113% and 144%, respectively. Also, the fluorescence slope in test [4] is -0.324 (inactive); in test [6] it was 0.00825 (inactive). Moreover, in test [5], the NADPH fluorescence slope was -3.7e-06 (inactive).
Turning to `O=C(Nc1cccc(F)c1)c1ccc2c(c1)OCO2`, the cell count in test [1] was 246. Also, the inhibition in test [1] is -2.1% (inactive); in test [3] it was 80.7% (active); in test [7], -56.2% (inactive); in test [8], -121% (inactive). In addition, in test [2], the inhibition of aggregation is 31.8% (inactive). The nuclei count stood at 83.5% in test [2] and 85% in test [3]. For the same compound, the fluorescence slope is -0.597 (inactive) in test [4] and 0.00384 (inactive) in test [6]. Further, the NADPH fluorescence slope in test [5] is 1.2e-05 (inactive).
As for `FC(F)(F)c1nnc2ccc(NCn3nnc4ccccc43)nn12`, the cell count in test [1] came out at 562. Besides, the inhibition in test [1] was -27.6% (inactive); in test [3], 16.1% (inactive); in test [7], 12.7% (inactive); in test [8] it was 3.14% (inactive). Further, in test [2], the inhibition of aggregation is 18.9% (inactive). In addition, the nuclei count in test [2] came out at 85.2%; in test [3], 94.1%. Further, the fluorescence slope in test [4] is -0.434 (inactive); in test [6], 0.00533 (inactive). Moreover, in test [5], the NADPH fluorescence slope was 3.1e-05 (inactive).
For the compound `COc1cccc(N2CCN(CC(=O)NCc3cccs3)CC2)c1`, the cell count in test [1] came to 702. In addition, the inhibition in test [1] was -27.6% (inactive); in test [3], 24.5% (inactive); in test [7] it was 21.2% (inactive); in test [8], -6.45% (inactive). Besides, in test [2], the inhibition of aggregation is 20.4% (inactive). The nuclei count in test [2] was 100%; in test [3], 99.5%. Further, the figures for the fluorescence slope in test [4] and in test [6] were -0.318 (inactive) and 0.00733 (inactive), respectively. The NADPH fluorescence slope in test [5] was -1.7e-05 (inactive).
Turning to `Cc1cc(Cl)c(S(=O)(=O)N2CCN(c3ccc(F)cc3)CC2)cc1OCC(N)=O`, the cell count in test [1] came to 373. Besides, the inhibition in test [1] is -9% (inactive); in test [3], -37.6% (inactive); in test [7] it was 19.6% (inactive); in test [8], 9.49% (inactive). Besides, the inhibition of aggregation in test [2] was 0.5% (inactive). Further, the nuclei count in test [2] stood at 97.1%; in test [3], 96.1%. Besides, the fluorescence slope in test [4] was -0.587 (inactive); in test [6] it was 0.0038 (inactive). The NADPH fluorescence slope in test [5] is -9.2e-05 (inactive).
As for `O=C(CSc1ncccn1)c1ccccc1Br`, in test [1], the cell count was determined as 483. In addition, the inhibition in test [1] is 2.9% (inactive); in test [3] it was 1.5% (inactive); in test [7], -24.3% (inactive); in test [8], -65.9% (inactive). Further, the inhibition of aggregation in test [2] is 0.9% (inactive). The nuclei count in test [2] was found to be 114%; in test [3], 103%. Also, the fluorescence slope in test [4] was -0.582 (inactive); in test [6] it was 0.00475 (inactive). In test [5], the NADPH fluorescence slope is -0.000119 (inactive).
As for `COc1cc(S(=O)(=O)N2CCOCC2)ccc1NC(=O)COC(=O)c1ccccn1`, the cell count in test [1] stood at 621. Further, the inhibition in test [1] is 11.9% (inactive); in test [3], -45.4% (inactive); in test [7], 11.7% (inactive); in test [8], 20.5% (inactive). In addition, in test [2], the inhibition of aggregation was -7.1% (inactive). Also, the nuclei count is 126% in test [2] and 101% in test [3]. The fluorescence slope in test [4] was -0.542 (inactive); in test [6], 0.00554 (inactive). Besides, in test [5], the NADPH fluorescence slope is -2.5e-05 (inactive).
In the case of `O=C(Nc1nnc(C2CCCCC2)s1)c1cccs1`, in test [1], the cell count came out at 511. Further, the inhibition in test [1] is -8.1% (inactive); in test [3], -77.2% (inactive); in test [7], -37.9% (inactive); in test [8], -113% (inactive). For the same compound, the inhibition of aggregation in test [2] is -2.9% (inactive). Further, the nuclei count turned out to be 108% in test [2] and 121% in test [3]. Moreover, the fluorescence slope in test [4] is -0.437 (inactive); in test [6] it was 0.00416 (inactive). Besides, in test [5], the NADPH fluorescence slope was -2.3e-05 (inactive).
Regarding `CCC(=O)Oc1ccc2c(C)cc(=O)oc2c1C`, the cell count in test [1] turned out to be 328. For the same compound, the inhibition in test [1] is 3.4% (inactive); in test [3], -42.2% (inactive); in test [7], 10.7% (inactive); in test [8], -2.94% (inactive). Also, the inhibition of aggregation in test [2] is -23.4% (inactive). Also, the nuclei count amounted to 98.2% in test [2] and 108% in test [3]. Moreover, the fluorescence slope was -0.554 (inactive) in test [4] and 0.00649 (inactive) in test [6]. For the same compound, in test [5], the NADPH fluorescence slope was -4.5e-05 (inactive).
`CCn1cnc2cc(NCc3cccc(OC)c3O)ccc21`: the cell count in test [1] was found to be 322. For the same compound, the inhibition was -2.8% (inactive) in test [1], -18.2% (inactive) in test [3], -3.88% (inactive) in test [7] and -26.2% (inactive) in test [8]. Besides, the inhibition of aggregation in test [2] is -3.1% (inactive). For the same compound, the nuclei count worked out at 94.7% in test [2] and 88% in test [3]. In addition, the values for the fluorescence slope in test [4] and in test [6] were -0.437 (inactive) and 0.00434 (inactive), respectively. The NADPH fluorescence slope in test [5] was -4.8e-05 (inactive).
In the case of `COc1cc(OC)c(C(=O)Nc2ncn[nH]2)cc1OC`, the cell count in test [1] was found to be 667. In addition, the inhibition in test [1] was -1.1% (inactive); in test [3], -95.9% (inactive); in test [7], 17.7% (inactive); in test [8], 19.5% (inactive). Further, in test [2], the inhibition of aggregation is -12% (inactive). Also, the nuclei count in test [2] was found to be 107%; in test [3], 108%. The fluorescence slope is -0.537 (inactive) in test [4] and 0.00435 (inactive) in test [6]. In addition, the NADPH fluorescence slope in test [5] is -0.000156 (inactive).
With `COc1ccc(-c2cc(C(=O)NCc3ccc(Cl)cc3)no2)cc1OC`, the cell count in test [1] was 358. In addition, the inhibition in test [1] is -2.5% (inactive); in test [3] it was 41% (inactive); in test [7], 14.3% (inactive); in test [8], -8.76% (inactive). In test [2], the inhibition of aggregation was -5.6% (inactive). Besides, the nuclei count in test [2] and in test [3] was 106% in each case. Further, the fluorescence slope in test [4] is -0.19 (inactive); in test [6], 0.00727 (inactive). The NADPH fluorescence slope in test [5] is -1.3e-05 (inactive).

For the origin of these results see PubChem BioAssay.
